We go through two compounds from ChEMBL document CHEMBL4613315, “Design of First-in-Class Dual EZH2/HDAC Inhibitor: Biochemical Activity and Biological Evaluation in Cancer Cells” (ACS Med Chem Lett, 2020).

Structures are written as SMILES.

The species named for one assay is Homo sapiens. The assay is described as follows: Cell cycle arrest in human RH4 cells assessed as increase in subG1 accumulation incubated for 72 hrs by propidium iodide staining based assay. It counts as functional.
Assay [1] has as its system U-937. The assay is described as follows: Induction of apoptosis in human U937 cells assessed as late apoptotic cells at 25 uM incubated for 72 hrs by annexin V-FITC staining based flow cytometry (reference value: 0.7 %). It counts as functional.
Assay [2] in a line: Cell cycle arrest in human RH4 cells assessed as G0/G1 accumulation at 14 uM incubated for 72 hrs by propidium iodide staining based flow cytometry (reference value: 46.2 %). Format: functional.
In assay [3] the test system is U-937. The assay can be described thus: Induction of apoptosis in human U937 cells assessed as early apoptotic cells at 25 uM incubated for 72 hrs by annexin V-FITC staining based flow cytometry (reference value: 3.4 %). Format: functional.
Assay [4] in a line: Induction of apoptosis in human RH4 cells assessed as necrotic cells at 14 uM incubated for 72 hrs by annexin V-FITC staining based flow cytometry (reference value: 0.4 %). Format: functional.
Assay [5] is described as follows: Induction of apoptosis in human RH4 cells assessed as early apoptotic cells at 14 uM incubated for 72 hrs by annexin V-FITC staining based flow cytometry (reference value: 10.8 %). Format: functional.
For assay [6], the system named is U-937. The assay can be described thus: Cytotoxicity against human U937 cells assessed as reduction in cell viability at 25 uM incubated for 96 hrs by CellTiter-Glo Luminescent cell viability assay relative to control. It counts as functional. The note with it: U-937, 96 h. The gist of the method: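 Viability of U937 (5–25 μM) and RH4 (5–35 μM) cells after 48, 72 and 96 h of treatment at increasing concentrations.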

The test system of another assay is SK-N-SH. The assay can be described thus: Cytotoxicity against human SK-N-SH cells assessed as reduction in cell viability incubated for 72 hrs by CellTiter-Glo Luminescent cell viability assay. Format: functional, cell-based. The method, boiled down: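 Antiproliferative IC50 after 72 h of treatment. Values are means of three independent experiments, each measured in triplicate, ± SD.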

The target of assay [7] is Histone deacetylase (Homo sapiens) (UniProt Q13547+O15379+Q9UBN7+Q92769+Q9UQL6+Q8WUI4+Q9BY41+Q96DB2+P56524+Q9UKV0+Q969S8). The assay can be described thus: Inhibition of HDAC in human U937 cells assessed as Ac-H3 level at 50 uM in presence of vorinostat incubated for 120 hrs by Western blot analysis (reference value: 1). It counts as cell-based. The note with it: U-937. The gist of the method:
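U937 leukemia cells given EZH2 inhibitor 50 μM together with HDAC inhibitor 0.5 μM; Western blot at 96 and 120 h for H3K27me3 or acetyl-H3, actin as loading control; densitometry normalized to loading control then to DMSO vehicle.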

In assay [8] the test system is U-937. The assay can be described thus: Cytotoxicity against human U937 cells assessed as combinational index measured at fraction affected value of 0.68 in presence of vorinostat at 10 uM incubated for 72 hrs by CellTiter-Glo Luminescent cell viability assay. It counts as functional. The gist of the method: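 Viability after 72 h of single-agent or combined treatment with the HDAC inhibitor (0.05–0.25 μM) and the EZH2 inhibitor. EZH2 inhibitor range: U937 5–25 μM; RH4 10–50 μM. Synergy was assessed by combination index and isobologram analysis.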

For assay [9], the target named is Histone-lysine N-methyltransferase EZH2 (Homo sapiens, UniProt Q15910). The assay can be described thus: Inhibition of EZH2 in human U937 cells assessed as H3K27me3 level at 50 uM incubated for 120 hrs by Western blot analysis. It counts as cell-based. To be noted: U-937.
Chain of Histone-lysine N-methyltransferase EZH2 (Q15910 whole entry, looked up): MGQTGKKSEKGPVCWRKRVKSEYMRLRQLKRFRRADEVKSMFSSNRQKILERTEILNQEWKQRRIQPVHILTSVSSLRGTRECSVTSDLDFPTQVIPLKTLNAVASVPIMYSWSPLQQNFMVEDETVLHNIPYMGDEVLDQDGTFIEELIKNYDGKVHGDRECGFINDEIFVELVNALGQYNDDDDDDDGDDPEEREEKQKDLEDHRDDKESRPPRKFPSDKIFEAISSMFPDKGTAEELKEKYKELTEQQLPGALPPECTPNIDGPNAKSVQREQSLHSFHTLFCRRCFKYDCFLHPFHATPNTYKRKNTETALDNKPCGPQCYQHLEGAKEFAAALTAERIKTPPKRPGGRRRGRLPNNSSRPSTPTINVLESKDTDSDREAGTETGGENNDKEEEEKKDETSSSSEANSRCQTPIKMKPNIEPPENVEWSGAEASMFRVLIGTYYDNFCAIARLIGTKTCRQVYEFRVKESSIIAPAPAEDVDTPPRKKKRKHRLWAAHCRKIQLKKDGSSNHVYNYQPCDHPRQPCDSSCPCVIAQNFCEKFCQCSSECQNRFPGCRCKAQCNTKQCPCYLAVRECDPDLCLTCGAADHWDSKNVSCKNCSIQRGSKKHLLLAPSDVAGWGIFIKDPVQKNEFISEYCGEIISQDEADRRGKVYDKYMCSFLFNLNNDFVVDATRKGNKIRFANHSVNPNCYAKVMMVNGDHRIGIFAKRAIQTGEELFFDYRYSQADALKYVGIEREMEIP

As to `Cc1cc(C)c(CNC(=O)c2cc(C)n(-c3cccc(NC(=O)CCCCCCC(=O)NO)c3)c2C)c(=O)[nH]1`, the Activity entry is “Dose-dependent effect” in the assay listed under Homo sapiens; 1.4% in the assay with U-937 [1]; 47.2% in assay [2]; 23.3% with U-937 [3]; 0.4% in assay [4]; 13.8% in assay [5]. The inhibition at 25 µM with U-937 [6] came to 90%. Also, the IC50 in the assay with SK-N-SH was found to be 25 µM.
Turning to `Cc1cc(C)c(CNC(=O)c2cc(C)n(-c3ccccc3)c2C)c(=O)[nH]1`, the fold change (FC) worked out at 0.8 in assay [7] and 0.7 in assay [9]. Moreover, the CI in the assay with U-937 [8] was 0.14.
